Source: ChEMBL document CHEMBL1128389, “Thiadiazole derivatives: highly potent and specific HIV-1 reverse transcriptase inhibitors” (J Med Chem, 1995)

Key:
[1] = system: MT4; assay: Cytotoxic concentration based on the reduction of viability of mock-infected cells; assay type: functional; conditions: Homo sapiens
In short: (§1)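 Mock-infected MT-4 cells; viable cell number determined by MTT method; CC50 = concentration giving 50% reduction of viability.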

[2] = system: MT4; assay: Compound was evaluated for the inhibition of HIV-1 induced CPE (HTLV-III B strain ) replication in MT-4 cells; assay type: functional, cell-based; conditions: Homo sapiens
In short: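 HIV-1 strain HTLV-IIIB in MT-4 cells; EC50 = concentration giving 50% inhibition of virus-induced cytopathic effect; viable cells counted by MTT method.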

[3] = Selectivity index is the ratio of CC50 and EC50 in MT-4 cells.; assay type: functional, MT4
In short: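 MT-4 cells; selectivity index = CC50 (MTT viability of mock-infected cells) divided by EC50 (inhibition of HIV-1-induced cytopathic effect).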

[4] = system: MT4; assay: Compound was evaluated for the inhibition of HIV-1 induced CPE (HTLV-III B strain ) replication in MT-4 cells.; assay type: functional, cell-based; conditions: Homo sapiens
In short: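 HTLV-IIIB strain of HIV-1 in MT-4 cells; activity read as inhibition of virus-induced cytopathic effect, viable cells counted by MTT method; EC50 is the 50% effective concentration.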

[5] = Selectivity index is the ratio of CC50 and EC50 MT-4 cells.; assay type: functional, MT4
In short: (§2)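 HIV-1 strain HTLV-IIIB in MT-4 cells. EC50 is 50% inhibition of virus-induced cytopathic effect. CC50 is 50% loss of viability in mock-infected cells. Viable cells were counted by the MTT method. Index = CC50/EC50.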

[6] = system: MT4; assay: Selectivity index is the ratio of CC50 and EC50 in MT-4 cells; assay type: functional, Homo sapiens; in short: as §2
[7] = system: MT4; assay: Cytotoxic concentration based on the reduction of viability of mock-infected MT-4 cells; assay type: functional; conditions: Homo sapiens; in short: as §1
[8] = system: MT4; assay: Cytotoxic concentration based on the reduction of viability of mock-infected MT-4 cells.; assay type: functional; conditions: Homo sapiens; in short: as §1
[9] = system: MT4; assay: Compound was evaluated for the inhibition of HIV-2 induced CPE (LAV-2EHO strain ) replication in MT-4 cells; assay type: functional, cell-based; conditions: Homo sapiens
[10] = species: Homo sapiens; assay: (§3) Selectivity index is the ratio of CC50 and EC50 in peripheral blood lymphocytes (PBL).; assay type: functional
In short: (§4)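 HIV-1 strain HTLV-IIIB in peripheral blood lymphocytes. EC50 is 50% reduction of p24 antigen in culture supernatant. CC50 is 50% loss of viability in mock-infected cells, with viable cells counted by MTT. Index = CC50/EC50.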

[11] = species: Homo sapiens; assay: Cytotoxic concentration based on the reduction of viability of mock-infected peripheral blood lymphocytes (PBL).; assay type: functional
In short: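 Mock-infected peripheral blood lymphocytes; CC50 = concentration giving 50% reduction in viability, viable cells measured by MTT method.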

[12] = as §3; assay type: functional; in short: as §4
[13] = species: Homo sapiens; assay: Compound was evaluated for the inhibition of HIV-1 (HTLV-III B strain ) replication in peripheral blood lymphocytes (PBL), measured as p24 antigen reduction.
[14] = species: Homo sapiens; assay: Cytotoxic concentration based on the reduction of viability of mock-infected peripheral blood lymphocytes (PBL); assay type: functional
In short: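 Mock-infected peripheral blood lymphocytes; viable cell number determined by MTT method; CC50 is the concentration giving 50% reduction of viability.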

| Compound | CC50 [1] [µM] | EC50 [2] [µM] | Selectivity index [3] | also measured |
| --- | --- | --- | --- | --- |
| CN(C)C(=O)Oc1nsnc1-c1ccccc1Cl | 161 | 0.32 | 503 | – |
| Cc1nsnc1OC(=O)N(C)C | 535 | > 535 | <1 | – |
| CN(C)C(=O)Oc1nsnc1-c1ccccc1 | 183 | 23 | 8 | – |
| Oc1nsnc1-c1c(Cl)cccc1Cl | 221 | – | <1 | EC50 [4]: 212 µM |
| CCCN(C)C(=O)Oc1nsnc1-c1c(Cl)cccc1Cl | – | 0.013 | – | Selectivity index [5]: 10077; Selectivity index [6]: <1; CC50 [7]: 131 µM; CC50 [8]: 131 µM; EC50 [9]: > 131 µM; Selectivity index [10]: 37500; CC50 [11]: 150 µM |
| CCN(C)C(=O)Oc1nsnc1-c1c(Cl)cccc1Cl | 136 | 0.039 | 3487 | – |
| CN(C)C(=O)Oc1nsnc1-c1c(Cl)cccc1Cl | 145 | 0.24 | 604 | – |
| CN(C)C(=O)Oc1cnsn1 | 560 | > 560 | <1 | – |
| CCCCN(C)C(=O)Oc1nsnc1-c1c(Cl)cccc1Cl | 29 | 0.039 | 744 | – |
| CCCCCCN(C)C(=O)Oc1nsnc1-c1c(Cl)cccc1Cl | 16 | 0.1 | 160 | – |
| CC(=O)c1ccc(C)cc1NC(C(N)=O)c1c(Cl)cccc1Cl (centres undefined) [LOVIRIDE] | 137 | 0.006 | 22833 | Selectivity index [12]: 436; EC50 [13]: 0.11 µM; CC50 [14]: 48 µM |
| Cc1ccnc2c1NC(=O)c1cccnc1N2C1CC1 [NEVIRAPINE] | 290 | 0.073 | 3973 | – |
| Cc1cn([C@H]2C[C@H](N=[N+]=[N-])[C@@H](CO)O2)c(=O)[nH]c1=O [ZIDOVUDINE] | 3.2 | 0.004 | – | Selectivity index [12]: 27667; EC50 [13]: 0.003 µM; CC50 [14]: 83 µM |
